# Article PMC4382910 (Angewandte Chemie (International ed. in English), 2014)
# Test system: HeLa cells
# Assay: Protein fatty-acylation levels in cells by chemical reporter alk-14
# Assay type: cell-based, human
# Settings: nuclear lysates, in-gel fluorescence, Sirt2 inhibitor
# In short: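 HeLa cells with Sirt2 perturbed by siRNA knockdown or a selective Sirt2 inhibitor were cultured with fatty-acid chemical reporter alk-14. After harvest, cytosolic and nuclear lysates were prepared and core histones extracted. Reporter-labeled proteins were conjugated to a rhodamine dye by azide-alkyne click chemistry, and fatty-acylation levels were compared by fluorescence.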
compound,measurement,value
N#C/C(=C\c1ccc(-c2cc(Cl)ccc2Cl)o1)C(=O)Nc1cccc2ncccc12 [AGK2],labeling of core histones by alk-14,enhanced
